Assay results: ChEMBL document CHEMBL1135739, “Radiolabeled amino acids for tumor imaging with PET: radiosynthesis and biological evaluation of 2-amino-3-[18F]fluoro-2-methylpropanoic acid and 3-[18F]fluoro-2-methyl-2-(methylamino)propanoic acid” (J Med Chem, 2002)
“And” between values parts separate entries of the source, which are not always exact repeats. Equal values may be shown once.

What was measured:
[1] = species on record: Rattus norvegicus; assay: Radioactivity distribution in testis of normal fischer rat after injection of [18F]-fluoro-2-methyl-2-(methylamino)propanoic acid after 5 min.; format: ADME, organism-based; conditions: in vivo
How it was run: (§1)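 Male Fischer 344 rats (200–250 g), fed ad libitum, under intramuscular ketamine:xylazine anesthesia, got ~85 μCi radiotracer in 0.3 mL sterile water by tail-vein catheter. Groups of four were killed at 5, 30, 60 or 120 min. Dissected tissues were weighed and gamma-counted with dose standards. Counts were decay-corrected and given as %ID/g, mean ± standard error. Tissues were compared by one-way ANOVA.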

[2] = species on record: Rattus norvegicus; assay: Radioactivity distribution in spleen of normal fischer rat after injection of [18F]-fluoro-2-methyl-2-(methylamino)propanoic acid after 30 min.; format: ADME, organism-based; conditions: in vivo, 0.5 h; how it was run: as §1
[3] = species on record: Rattus norvegicus; assay: Radioactivity distribution in pancreas of normal fischer rat after injection of [18F]-fluoro-2-methyl-2-(methylamino)propanoic acid after 30 min.; format: ADME, organism-based; conditions: in vivo, 0.5 h
How it was run: (§2)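 Male Fischer 344 rats (200–250 g), fed ad libitum, anesthetized with intramuscular ketamine:xylazine (1:1, 0.1 mL/100 g). About 85 μCi tracer in 0.3 mL sterile water was given by tail-vein catheter. Groups of four were killed at 5, 30, 60 or 120 min. Tissues were weighed and gamma-counted against dose standards, decay-corrected, and expressed as %ID/g (mean ± standard error).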

[4] = species on record: Rattus norvegicus; assay: Radioactivity distribution in muscle of normal fischer rat after injection of [18F]-fluoro-2-methyl-2-(methylamino)propanoic acid after 120 min.; format: ADME, organism-based, Muscle tissue; conditions: in vivo, 2 h; how it was run: as §2
[5] = species on record: Rattus norvegicus; assay: Radioactivity distribution in blood of normal fischer rat after injection of [18F]-fluoro-2-methyl-2-(methylamino)propanoic acid after 120 min.; format: ADME, organism-based; conditions: in vivo, 2 h
How it was run: (§3)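 Normal male Fischer 344 rats (200–250 g), anesthetized with i.m. ketamine:xylazine (1:1), got ~85 μCi of tracer in 0.3 mL sterile water i.v. via tail-vein catheter. Groups of four were killed at 5, 30, 60 or 120 min. Tissues were weighed and gamma-counted against dose standards, and counts were decay-corrected to %ID/g. Results are mean ± standard error (n = 4), compared by one-way ANOVA.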

[6] = species on record: Rattus norvegicus; assay: Radioactivity distribution in spleen of normal fischer rat after injection of [18F]-fluoro-2-methyl-2-(methylamino)propanoic acid after 120 min.; format: ADME, organism-based; conditions: in vivo, 2 h; how it was run: as §2
[7] = species on record: Rattus norvegicus; assay: Radioactivity distribution in bone of normal fischer rat after injection of [18F]-fluoro-2-methyl-2-(methylamino)propanoic acid after 5 min.; format: ADME, organism-based, Bone element; conditions: in vivo; how it was run: as §3
[8] = species on record: Rattus norvegicus; assay: Radioactivity distribution in heart of normal fischer rat after injection of [18F]-fluoro-2-methyl-2-(methylamino)propanoic acid after 5 min.; format: ADME, organism-based; conditions: in vivo; how it was run: as §3
[9] = species on record: Rattus norvegicus; assay: Radioactivity distribution in lung of normal fischer rat after injection of [18F]-fluoro-2-methyl-2-(methylamino)propanoic acid after 120 min.; format: ADME, organism-based; conditions: in vivo, 2 h; how it was run: as §2
[10] = species on record: Rattus norvegicus; assay: Radioactivity distribution in liver of normal fischer rat after injection of [18F]-fluoro-2-methyl-2-(methylamino)propanoic acid after 5 min.; format: ADME, organism-based; conditions: in vivo; how it was run: as §2
[11] = species on record: Rattus norvegicus; assay: Radioactivity distribution in blood of normal fischer rat after injection of [18F]-fluoro-2-methyl-2-(methylamino)propanoic acid after 60 min.; format: ADME, organism-based; conditions: in vivo, 1 h; how it was run: as §3
[12] = species on record: Rattus norvegicus; assay: Radioactivity distribution in spleen of normal fischer rat after injection of [18F]-fluoro-2-methyl-2-(methylamino)propanoic acid after 60 min.; format: ADME, organism-based; conditions: in vivo, 1 h; how it was run: as §1
[13] = species on record: Rattus norvegicus; assay: Radioactivity distribution in heart of normal fischer rat after injection of [18F]-fluoro-2-methyl-2-(methylamino)propanoic acid after 60 min.; format: ADME, organism-based; conditions: in vivo, 1 h; how it was run: as §3
[14] = species on record: Rattus norvegicus; assay: Radioactivity distribution in testis of normal fischer rat after injection of [18F]-fluoro-2-methyl-2-(methylamino)propanoic acid after 120 min.; format: ADME, organism-based; conditions: in vivo, 2 h; how it was run: as §1
[15] = species on record: Rattus norvegicus; assay: Radioactivity distribution in bone of normal fischer rat after injection of [18F]-fluoro-2-methyl-2-(methylamino)propanoic acid after 30 min.; format: ADME, organism-based, Bone element; conditions: in vivo, 0.5 h; how it was run: as §3
[16] = species on record: Rattus norvegicus; assay: Radioactivity distribution in testis of normal fischer rat after injection of [18F]-fluoro-2-methyl-2-(methylamino)propanoic acid after 30 min.; format: ADME, organism-based; conditions: in vivo, 0.5 h; how it was run: as §1
[17] = species on record: Rattus norvegicus; assay: Radioactivity distribution in blood of normal fischer rat after injection of [18F]-fluoro-2-methyl-2-(methylamino)propanoic acid after 5 min.; format: ADME, organism-based; conditions: in vivo; how it was run: as §3
[18] = species on record: Rattus norvegicus; assay: Radioactivity distribution in brain of normal fischer rat after injection of [18F]-fluoro-2-methyl-2-(methylamino)propanoic acid after 60 min.; format: ADME, organism-based; conditions: in vivo, 1 h; how it was run: as §3
[19] = species on record: Rattus norvegicus; assay: Radioactivity distribution in brain of normal fischer rat after injection of [18F]-fluoro-2-methyl-2-(methylamino)propanoic acid after 120 min.; format: ADME, organism-based; conditions: in vivo, 2 h; how it was run: as §3
[20] = species on record: Rattus norvegicus; assay: Radioactivity distribution in muscle of normal fischer rat after injection of [18F]-fluoro-2-methyl-2-(methylamino)propanoic acid after 5 min.; format: ADME, organism-based, Muscle tissue; conditions: in vivo; how it was run: as §2
[21] = species on record: Rattus norvegicus; assay: Radioactivity distribution in tumor of tumor-bearing fischer rat after injection of [18F]-fluoro-2-methyl-2-(methylamino)propanoic acid after 5 min.; conditions: in vivo
[22] = species on record: Rattus norvegicus; assay: Radioactivity distribution in lung of normal fischer rat after injection of [18F]-fluoro-2-methyl-2-(methylamino)propanoic acid after 60 min.; format: ADME, organism-based; conditions: in vivo, 1 h; how it was run: as §2
[23] = species on record: Rattus norvegicus; assay: Radioactivity distribution in pancreas of normal fischer rat after injection of [18F]-fluoro-2-methyl-2-(methylamino)propanoic acid after 60 min.; format: ADME, organism-based; conditions: in vivo, 1 h; how it was run: as §2
[24] = species on record: Rattus norvegicus; assay: Radioactivity distribution in testis of normal fischer rat after injection of [18F]-fluoro-2-methyl-2-(methylamino)propanoic acid after 60 min.; format: ADME, organism-based; conditions: in vivo, 1 h; how it was run: as §1

CNC(C)(C[18F])C(=O)O.Cl (centres undefined)
ID/g [1]: 0.17% and 0.19%
ID/g [2]: 0.75%
ID/g [3]: 3%
ID/g [4]: 0.13% and 0.16%
ID/g [5]: 0.1%
ID/g [6]: 0.47% and 0.4%
ID/g [7]: 0.34% and 0.33%
ID/g [8]: 0.22% and 0.34%
ID/g [9]: 0.3% and 0.19%
ID/g [10]: 0.79% and 0.94%
ID/g [11]: 0.18% and 0.17%
ID/g [12]: 0.68% and 0.45%
ID/g [13]: 0.2% and 0.25%
ID/g [14]: 0.06% and 0.08%
ID/g [15]: 0.32%
ID/g [16]: 0.11%
ID/g [17]: 0.61% and 0.69%
ID/g [18]: 0.03% and < 0.022%
ID/g [19]: 0.03% and < 0.02%
ID/g [20]: 0.16% and 0.22%
ID/g [21]: 1.29%
ID/g [22]: 0.38% and 0.26%
ID/g [23]: 3.24% and 2.42%
ID/g [24]: 0.08%
